The source made the active and inactive calls. Unless noted, no stated cut-off is given here; in the data, active means inhibition above about 30%; inactive means the rest.
Key:
[1] = SK-BR-3 cell growth inhibitors, pilot screen, 24 h, human (AID 572;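 active means viability at or below 10% of carrier control in both of two separate runs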;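 further: compound exposure lasted between 18 and 24 h rather than exactly 24 h; 100% = carrier-treated control wells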); settings: SK-BR-3 viability, CellTiter-Glo luminescence, at 10 µM, stronger effect = lower value
[2] = HUVEC growth inhibition – cell-based, human, primary screen (AID 575;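 active means viability at or below 30% in both replicate assays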;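 further: 100% = median of untreated cell wells with 0.1% DMSO on each plate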); settings: HUVEC proliferation, CellTiter-Glo luminescence, 72 h; at 10 µM; stronger effect = lower value
In short: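 Test system – primary HUVEC, no more than 12 passages · Dosing – one dose, 10 µM final, 0.1% DMSO · Times – 72 h treatment at 37 °C · Measured by – ATP-based CellTiter-Glo luminescent read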

[3] = growth inhibitors of H69AR lung tumor, primary screen, human, duplicate replicates (AID 580;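 active means viability at or under a set limit in both replicates, limit being median viability minus 3 SD, cut at about 48% in these data, passing the limit was not always enough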;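 further: 100% = mean luminescence of untreated wells and 0% = no signal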); settings: H69AR lung tumor cells viability, ATP luminescence, 72 h; at 10 µM; stronger effect = lower value
[4] = reversal of MRP1-mediated doxorubicin resistance, pilot screen, H69AR cells, doxorubicin co-treatment (AID 601;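 active means viability loss from added drug above about 55%, and viability with drug at most 40%, in both replicates, limit read from the data, passing the limit was not always enough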); settings: CellTiter-Glo, 72 h, at 10 µM; for differential viability (reversal): stronger effect = higher value
[5] = 384-well plate pilot, post-Golgi transport modulator project, inhibition of yeast transport mutant growth (AID 636; in the data active means inhibition above about 31%); settings: absorbance 615 nm, about 18 h, stronger effect = higher value
[6] = growth suppression of yeast trafficking mutant, preliminary HTS, modulators of trafficking downstream of Golgi apparatus project, 1536-format plate, OD 615 nm (AID 637); settings: yeast transport mutant growth, absorbance 615 nm, 18 h; stronger effect = higher value
[7] = H69AR cells + 2 uM doxorubicin, measured here: viability with 2 uM doxorubicin, stronger effect = lower value
[8] = H69AR cells, compound alone cytotoxicity

SMILES	viability [1]	viability [2]	viability [3]	differential viability (reversal) ([4]; H69AR cells + 2 uM doxorubicin)	viability [4, 7]	viability [4, 8]	inhibition [5]	inhibition [6]
COC(=O)CNC(=O)COC(=O)c1cc(Cl)cc(Cl)c1N	104% (inactive)	96.6% (inactive)	92.6% (inactive)	-2.94% (inactive)	95.5%	92.6%	0.82% (inactive)	45.3% (active)
Nn1c(SCC(=O)Nc2ccc(S(=O)(=O)N3CCCC3)cc2)nnc1C(F)(F)F	110% (inactive)	89.7% (inactive)	90.8% (inactive)	-6.72% (inactive)	97.6%	90.8%	0% (inactive)	3.11% (inactive)
Cc1cccc(NC(=O)C2CCCN2C(=O)OCC(C)C)c1C (stereo not drawn)	96% (inactive)	108% (inactive)	92% (inactive)	8.52% (inactive)	83.5%	92%	-4.86% (inactive)	-3.82% (inactive)
Cc1ccc2nc(C(F)(F)F)c(C#N)c(N)c2c1	50% (inactive)	78.9% (inactive)	71.3% (inactive)	-43.8% (inactive)	115%	71.3%	-4.38% (inactive)	6.55% (inactive)
Brc1c(NC2=NCCN2)ccc2nccnc12	105% (inactive)	106% (inactive)	95% (inactive)	-7.09% (inactive)	102%	95%	-0.39% (inactive)	15.3% (inactive)
COc1cccc(S(=O)(=O)Nc2ccc(C(=O)N3CCN(C(=O)c4ccco4)CC3)cc2)c1	85% (inactive)	104% (inactive)	86.3% (inactive)	14.7% (inactive)	71.5%	86.3%	-2.19% (inactive)	-0.97% (inactive)
CCOC(=O)C1CSC(CC(=O)Nc2ccc(Cl)cc2)C(=O)N1 (stereo not drawn)	86% (inactive)	111% (inactive)	103% (inactive)	11.6% (inactive)	91.4%	103%	0% (inactive)	-3.64% (inactive)
CCCC(=O)Nc1cnc(NC(=O)c2cccc(F)c2)cc1C	86% (inactive)	90.3% (inactive)	88.7% (inactive)	6.15% (inactive)	82.6%	88.7%	2.47% (inactive)	2.95% (inactive)
CCOC(=O)N1CCC(NC(=O)C2CCC(Cn3c(=O)[nH]c4ccccc4c3=O)CC2)CC1 (stereo not drawn)	134% (inactive)	64.8% (inactive)	16.8% (active)	-7.75% (inactive)	24.6%	16.8%	-5.71% (inactive)	0.66% (inactive)
COC(=O)c1[nH]c(C)c(/C(O)=C2\C(=O)C(=O)N(CCN3CCOCC3)C2c2cccs2)c1C (stereo not drawn)	105% (inactive)	76.5% (inactive)	17.3% (active)	-54.5% (inactive)	71.8%	17.3%	-2.3% (inactive)	13.1% (inactive)
COC(=O)[C@H](C)NC(=O)Nc1cccc(C(F)(F)F)c1	145% (inactive)	97.2% (inactive)	89.9% (inactive)	-5.75% (inactive)	95.7%	89.9%	-0.96% (inactive)	30% (active)
Cc1ccc(S(=O)(=O)N2CCN(S(=O)(=O)N(C)C)CC2)cc1	123% (inactive)	107% (inactive)	103% (inactive)	8.38% (inactive)	94.7%	103%	-3.15% (inactive)	-4.68% (inactive)
COc1ccccc1-n1nnnc1SCc1cc2c(cc1Br)OCO2	65% (inactive)	86.1% (inactive)	72.2% (inactive)	-4.98% (inactive)	77.2%	72.2%	-6.16% (inactive)	4.18% (inactive)
COc1cccc(NC(=O)N(Cc2ccco2)C(C)c2cccs2)c1 (stereo not drawn)	92% (inactive)	88.9% (inactive)	89.8% (inactive)	16.8% (inactive)	73%	89.8%	-0.52% (inactive)	-4.1% (inactive)
Cn1c(-c2ccc(F)cc2)cnc1SCC(=O)Nc1ccccc1N1CCOCC1	94% (inactive)	103% (inactive)	102% (inactive)	12.9% (inactive)	88.8%	102%	-7.57% (inactive)	-4.55% (inactive)
Cc1cc(N2C(=O)CC(N3CCN(c4ccc(C(=O)c5cccs5)cc4)CC3)C2=O)no1 (stereo not drawn)	96% (inactive)	87.4% (inactive)	87.6% (inactive)	-4.99% (inactive)	92.6%	87.6%	-3.42% (inactive)	13.6% (inactive)
COC(=O)c1cccc(NC(=O)CN2CCN(Cc3ccccc3)CC2)c1	56% (inactive)	105% (inactive)	90.5% (inactive)	-2.89% (inactive)	93.4%	90.5%	-5.34% (inactive)	-0.36% (inactive)
CC(=O)OCC(=O)[C@@]1(O)CC[C@H]2[C@@H]3CCC4=CC(=O)CC[C@]4(C)[C@H]3C(=O)C[C@@]21C	108% (inactive)	95.9% (inactive)	104% (inactive)	8.62% (inactive)	95.2%	104%	-4.55% (inactive)	-1.33% (inactive)

SMILES	viability [1]	viability [2]	viability [3]	differential viability (reversal) ([4]; H69AR cells + 2 uM doxorubicin)	viability [4, 7]	viability [4, 8]	inhibition [5]	inhibition [6]
O=C(CN1C(=O)c2cccc3cccc1c23)Nc1ccccc1C(=O)NCc1ccco1	89% (inactive)	108% (inactive)	78.9% (inactive)	-2.93% (inactive)	81.8%	78.9%	-1.49% (inactive)	-8.67% (inactive)
CC1=NS(=O)(=O)c2cc(Cl)ccc2N1	119% (inactive)	89.4% (inactive)	94.4% (inactive)	7.28% (inactive)	87.1%	94.4%	-1.17% (inactive)	4.67% (inactive)
Cc1ccc(N2CCN(CCc3nc4cc(NS(C)(=O)=O)ccc4n3C)CC2)cc1	104% (inactive)	110% (inactive)	90.1% (inactive)	3.72% (inactive)	86.4%	90.1%	-6.75% (inactive)	-5.74% (inactive)
Nc1nc2c(ncn2COCCO)c(=O)[nH]1	97% (inactive)	86.9% (inactive)	98.9% (inactive)	3.38% (inactive)	95.5%	98.9%	0.65% (inactive)	3% (inactive)
COc1cc(C(=O)OCc2cc3ccccc3[nH]c2=O)cc(OC)c1OC	117% (inactive)	68.6% (inactive)	82.4% (inactive)	11.3% (inactive)	71.1%	82.4%	-2.8% (inactive)	-2.91% (inactive)
O=C(Nc1ccccc1C(=O)N1CCOCC1)c1cccc(S(=O)(=O)N2CCCC2)c1	112% (inactive)	92.3% (inactive)	88.2% (inactive)	-1.19% (inactive)	89.3%	88.2%	-2.08% (inactive)	0.49% (inactive)
Cc1cc(C)nc(NC2=NCC(=O)N2c2ccc(Cl)cc2)n1	99% (inactive)	117% (inactive)	97.1% (inactive)	1.69% (inactive)	95.4%	97.1%	-7.03% (inactive)	0.55% (inactive)
COc1ccc(N2CCN(C(=O)Cc3ccc(-n4c(=O)[nH]c5ccccc5c4=O)cc3)CC2)cc1	103% (inactive)	75.8% (inactive)	94.7% (inactive)	3.2% (inactive)	91.5%	94.7%	0.26% (inactive)	-3.11% (inactive)
O=C(O)C(c1ccccc1)N1CCCC1 (stereo not drawn)	106% (inactive)	102% (inactive)	95.9% (inactive)	16.4% (inactive)	79.5%	95.9%	-5.6% (inactive)	-3.64% (inactive)
CCOC(=O)c1ccc(COC(=O)c2cc3ccccc3oc2=O)o1	114% (inactive)	114% (inactive)	114% (inactive)	20.8% (inactive)	93.1%	114%	-5.89% (inactive)	0.65% (inactive)
Cc1cc(S(=O)(=O)N2CCN(c3ccccc3C)CC2)ccc1F	89% (inactive)	90.1% (inactive)	79.5% (inactive)	-0.315% (inactive)	79.8%	79.5%	-0.78% (inactive)	4.59% (inactive)
COc1cc2c(cc1OC)C(/C(C#N)=N\O)=NC(C)(C)C2	86% (inactive)	107% (inactive)	100% (inactive)	8.75% (inactive)	91.6%	100%	-8.77% (inactive)	2% (inactive)
COC(=O)c1ccccc1NC(=O)C12CCC(C)(C(=O)O1)C2(C)C (stereo not drawn)	84% (inactive)	87.6% (inactive)	90.5% (inactive)	13.7% (inactive)	76.8%	90.5%	-6.58% (inactive)	0% (inactive)
Cc1nc(CNS(=O)(=O)c2cccc(F)c2)cs1	64% (inactive)	93.3% (inactive)	91.4% (inactive)	1.23% (inactive)	90.1%	91.4%	-1.95% (inactive)	12.1% (inactive)
O=C(NCc1cccnc1)c1cccc(C(F)(F)F)c1	87% (inactive)	109% (inactive)	112% (inactive)	16% (inactive)	95.7%	112%	-5.34% (inactive)	6.55% (inactive)
c1ccc(-c2cc(N3CCCCC3)ncn2)cc1	105% (inactive)	101% (inactive)	99.7% (inactive)	9.16% (inactive)	90.6%	99.7%	-7.26% (inactive)	-0.32% (inactive)
CCOC(=O)Nc1nnc(-c2ccccc2OC)s1	86% (inactive)	98.2% (inactive)	93.9% (inactive)	0.53% (inactive)	93.3%	93.9%	-0.14% (inactive)	-4.68% (inactive)
Cc1ccc(Cn2nnc(C(=O)Nc3cccc(C)c3C)c2N)cc1	97% (inactive)	63.1% (inactive)	86.2% (inactive)	-7.94% (inactive)	94.1%	86.2%	-6.1% (inactive)	-2.3% (inactive)

— PubChem BioAssay
